Data from ChEMBL document CHEMBL1649552 (2009).
Values after ≈ are worked out from the molar mass of the structure shown.

What was measured:
Type in all cases: functional
[1] = test system: Streptococcus pyogenes; assay: Antibacterial activity against Streptococcus pyogenes by CLSI M100-S17 method
[2] = test system: Enterococcus faecalis; assay: Antibacterial activity against Enterococcus faecalis by CLSI M100-S17 method
[3] = test system: Staphylococcus epidermidis; assay: Antibacterial activity against methicillin-susceptible Staphylococcus epidermidis by CLSI M100-S17 method
[4] = test system: Enterococcus faecium; assay: Antibacterial activity against Enterococcus faecium assessed as intermediate isolates by CLSI M100-S17 method
[5] = test system: Streptococcus pneumoniae; assay: Antibacterial activity against Streptococcus pneumoniae assessed as susceptible isolates by CLSI M100-S17 method
Outline: (§1)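 CLSI broth microdilution on clinical isolates, using frozen in-house-prepared panels of test and comparator agents. MICs were read after 20 to 24 h incubation at 35°C in ambient air. Susceptible/intermediate categories were assigned by CLSI M100-S17 guidelines.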

[6] = test system: Streptococcus pyogenes; assay: Antibacterial activity against Streptococcus pyogenes assessed as susceptible isolates by CLSI M100-S17 method; outline: as §1
[7] = test system: Staphylococcus aureus; assay: Antibacterial activity against methicillin-resistant Staphylococcus aureus by CLSI M100-S17 method
[8] = test system: Staphylococcus epidermidis; assay: Antibacterial activity against methicillin-susceptible Staphylococcus epidermidis assessed as susceptible isolates by CLSI M100-S17 method
[9] = test system: Streptococcus agalactiae; assay: Antibacterial activity against Streptococcus agalactiae by CLSI M100-S17 method
[10] = test system: Enterococcus faecalis; assay: Antibacterial activity against Enterococcus faecalis assessed as susceptible isolates by CLSI M100-S17 method
[11] = test system: Enterococcus faecalis; assay: Antibacterial activity against Enterococcus faecalis assessed as intermediate isolates by CLSI M100-S17 method
[12] = test system: Enterococcus faecium; assay: Antibacterial activity against Enterococcus faecium by CLSI M100-S17 method
[13] = test system: Staphylococcus aureus; assay: Antibacterial activity against methicillin-susceptible Staphylococcus aureus assessed as susceptible isolates by CLSI M100-S17 method
[14] = test system: Staphylococcus epidermidis; assay: Antibacterial activity against methicillin-resistant Staphylococcus epidermidis by CLSI M100-S17 method
[15] = test system: Enterococcus faecalis; assay: Antibacterial activity against Enterococcus faecalis assessed as resistant isolates by CLSI M100-S17 method
[16] = test system: Staphylococcus aureus; assay: Antibacterial activity against methicillin-susceptible Staphylococcus aureus assessed as intermediate isolates by CLSI M100-S17 method
[17] = test system: Enterococcus faecium; assay: Antibacterial activity against Enterococcus faecium assessed as resistant isolates by CLSI M100-S17 method
[18] = test system: Enterococcus faecium; assay: Antibacterial activity against Enterococcus faecium assessed as susceptible isolates by CLSI M100-S17 method
[19] = test system: Staphylococcus aureus; assay: Antibacterial activity against methicillin-susceptible Staphylococcus aureus by CLSI M100-S17 method
[20] = test system: Streptococcus pneumoniae; assay: Antibacterial activity against Streptococcus pneumoniae by CLSI M100-S17 method
[21] = test system: Streptococcus agalactiae; assay: Antibacterial activity against Streptococcus agalactiae assessed as susceptible isolates by CLSI M100-S17 method; outline: as §1
[22] = test system: Staphylococcus epidermidis; assay: Antibacterial activity against methicillin-susceptible Staphylococcus epidermidis assessed as intermediate isolates by CLSI M100-S17 method
[23] = test system: Proteus mirabilis; assay: Antibacterial activity against Proteus mirabilis assessed as susceptible isolates by CLSI M100-S17 method in presence of Tazobactam; outline: as §1
[24] = test system: Escherichia coli; assay: Antibacterial activity against Escherichia coli assessed as intermediate isolates by CLSI M100-S17 method in presence of Tazobactam; outline: as §1
[25] = test system: Serratia marcescens; assay: Antibacterial activity against Serratia marcescens by CLSI M100-S17 method in presence of Tazobactam; outline: as §1
[26] = test system: Escherichia coli; assay: Antibacterial activity against Escherichia coli by CLSI M100-S17 method in presence of Tazobactam; outline: as §1
[27] = test system: Proteus mirabilis; assay: Antibacterial activity against Proteus mirabilis by CLSI M100-S17 method in presence of Tazobactam; outline: as §1
[28] = test system: Stenotrophomonas maltophilia; assay: Antibacterial activity against Stenotrophomonas maltophilia by CLSI M100-S17 method in presence of Tazobactam; outline: as §1
[29] = test system: Moraxella catarrhalis; assay: Antibacterial activity against Moraxella catarrhalis by CLSI M100-S17 method in presence of Tazobactam; outline: as §1
[30] = test system: Serratia marcescens; assay: Antibacterial activity against Serratia marcescens assessed as resistant isolates by CLSI M100-S17 method in presence of Tazobactam
Outline: (§2)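 Clinical isolates were tested by CLSI broth microdilution in frozen, in-house-prepared 96-well panels of the test agent and comparator agents. MICs were read and classed as susceptible, intermediate or resistant using CLSI M100-S17 breakpoints. The value is the share of isolates in each category.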

[31] = test system: Acinetobacter baumannii; assay: Antibacterial activity against Acinetobacter baumannii by CLSI M100-S17 method in presence of Tazobactam; outline: as §1
[32] = test system: Klebsiella oxytoca; assay: Antibacterial activity against Klebsiella oxytoca assessed as susceptible isolates by CLSI M100-S17 method in presence of Tazobactam; outline: as §1
[33] = test system: Enterobacter cloacae; assay: Antibacterial activity against Enterobacter cloacae assessed as susceptible isolates by CLSI M100-S17 method in presence of Tazobactam; outline: as §1
[34] = test system: Pseudomonas aeruginosa; assay: Antibacterial activity against Pseudomonas aeruginosa assessed as resistant isolates by CLSI M100-S17 method in presence of Tazobactam; outline: as §2
[35] = test system: Serratia marcescens; assay: Antibacterial activity against Serratia marcescens assessed as intermediate isolates by CLSI M100-S17 method in presence of Tazobactam; outline: as §1
[36] = test system: Klebsiella pneumoniae; assay: Antibacterial activity against Klebsiella pneumoniae assessed as intermediate isolates by CLSI M100-S17 method in presence of Tazobactam; outline: as §1
[37] = test system: Klebsiella pneumoniae; assay: Antibacterial activity against Klebsiella pneumoniae assessed as resistant isolates by CLSI M100-S17 method in presence of Tazobactam; outline: as §2
[38] = test system: Pseudomonas aeruginosa; assay: Antibacterial activity against Pseudomonas aeruginosa assessed as intermediate isolates by CLSI M100-S17 method in presence of Tazobactam; outline: as §1
[39] = test system: Enterobacter cloacae; assay: Antibacterial activity against Enterobacter cloacae assessed as resistant isolates by CLSI M100-S17 method in presence of Tazobactam; outline: as §2
[40] = test system: Pseudomonas aeruginosa; assay: Antibacterial activity against Pseudomonas aeruginosa by CLSI M100-S17 method in presence of Tazobactam; outline: as §1
[41] = test system: Klebsiella oxytoca; assay: Antibacterial activity against Klebsiella oxytoca assessed as intermediate isolates by CLSI M100-S17 method in presence of Tazobactam; outline: as §1
[42] = test system: Pseudomonas aeruginosa; assay: Antibacterial activity against Pseudomonas aeruginosa assessed as susceptible isolates by CLSI M100-S17 method in presence of Tazobactam; outline: as §1
[43] = test system: Escherichia coli; assay: Antibacterial activity against Escherichia coli assessed as susceptible isolates by CLSI M100-S17 method in presence of Tazobactam; outline: as §1
[44] = test system: Enterobacter cloacae; assay: Antibacterial activity against Enterobacter cloacae assessed as intermediate isolates by CLSI M100-S17 method in presence of Tazobactam; outline: as §1
[45] = test system: Klebsiella oxytoca; assay: Antibacterial activity against Klebsiella oxytoca assessed as resistant isolates by CLSI M100-S17 method in presence of Tazobactam; outline: as §2
[46] = test system: Klebsiella oxytoca; assay: Antibacterial activity against Klebsiella oxytoca by CLSI M100-S17 method in presence of Tazobactam; outline: as §1
[47] = test system: Acinetobacter baumannii; assay: Antibacterial activity against Acinetobacter baumannii assessed as intermediate isolates by CLSI M100-S17 method in presence of Tazobactam; outline: as §2
[48] = test system: Klebsiella pneumoniae; assay: Antibacterial activity against Klebsiella pneumoniae by CLSI M100-S17 method in presence of Tazobactam; outline: as §1
[49] = test system: Escherichia coli; assay: Antibacterial activity against Escherichia coli assessed as resistant isolates by CLSI M100-S17 method in presence of Tazobactam; outline: as §2
[50] = test system: Acinetobacter baumannii; assay: Antibacterial activity against Acinetobacter baumannii assessed as susceptible isolates by CLSI M100-S17 method in presence of Tazobactam; outline: as §1
[51] = test system: Proteus mirabilis; assay: Antibacterial activity against Proteus mirabilis assessed as intermediate isolates by CLSI M100-S17 method in presence of Tazobactam; outline: as §2
[52] = test system: Serratia marcescens; assay: Antibacterial activity against Serratia marcescens assessed as susceptible isolates by CLSI M100-S17 method in presence of Tazobactam; outline: as §1
[53] = test system: Klebsiella pneumoniae; assay: Antibacterial activity against Klebsiella pneumoniae assessed as susceptible isolates by CLSI M100-S17 method in presence of Tazobactam; outline: as §1
[54] = test system: Enterobacter cloacae; assay: Antibacterial activity against Enterobacter cloacae by CLSI M100-S17 method in presence of Tazobactam; outline: as §1

`CC(=O)NC[C@H]1CN(c2ccc(N3CCOCC3)c(F)c2)C(=O)O1` [LINEZOLID] gave an MIC50 [1] of 1 µg/mL (≈ 2.96 µM), an MIC90 [1] of 1 µg/mL (≈ 2.96 µM) and an MIC50 [2] of 2 µg/mL (≈ 5.93 µM). For the same compound, the MIC90 [2] was 2 µg/mL (≈ 5.93 µM), the MIC50 [3] was 0.5 µg/mL (≈ 1.48 µM) and the MIC90 [3] was 1 µg/mL (≈ 2.96 µM). It also gave an Activity [4] of 8.6%, an Activity [5] of 100% and an Activity [6] of 100%. For the same compound, the MIC50 [7] was 2 µg/mL (≈ 5.93 µM), the MIC90 [7] was 4 µg/mL (≈ 11.9 µM) and the Activity [8] was 100%. For the same compound, the MIC50 [9] was 1 µg/mL (≈ 2.96 µM), the MIC90 [9] was 1 µg/mL (≈ 2.96 µM) and the Activity [10] was 98.7%. The Activity [11] was 1.3%, the MIC50 [12] was 2 µg/mL (≈ 5.93 µM) and the MIC90 [12] was 2 µg/mL (≈ 5.93 µM). The Activity [13] was 100%, the MIC50 [14] was 1 µg/mL (≈ 2.96 µM) and the MIC90 [14] was 1 µg/mL (≈ 2.96 µM). It also gave an Activity [15] of 0%, an Activity [16] of 0% and an Activity [17] of 0%. It also gave an Activity [18] of 91.4%, an MIC50 [19] of 2 µg/mL (≈ 5.93 µM) and an MIC90 [19] of 2 µg/mL (≈ 5.93 µM). It also gave an MIC50 [20] of 0.5 µg/mL (≈ 1.48 µM), an MIC90 [20] of 1 µg/mL (≈ 2.96 µM) and an Activity [21] of 100%. The Activity [22] was 0%.
Compound `CCN1CCN(C(=O)N[C@@H](C(=O)N[C@@H]2C(=O)N3[C@@H]2SC(C)(C)[C@@H]3C(=O)O)c2ccccc2)C(=O)C1=O` [PIPERACILLIN] has an Activity [23] of 100%, an Activity [24] of 1% and an MIC50 [25] of 2 µg/mL. It also gave an MIC90 [25] of 8 µg/mL, an MIC50 [26] of 2 µg/mL and an MIC90 [26] of 4 µg/mL. For the same compound, the MIC50 [27] was 2 µg/mL, the MIC90 [27] was 64 µg/mL and the MIC50 [28] was greater than 512 µg/mL. It also gave an MIC90 [28] greater than 512 µg/mL, an MIC [29] of no more than 1 µg/mL and an MIC50 [29] of no more than 1 µg/mL. For the same compound, the MIC90 [29] was no more than 1 µg/mL, the Activity [30] was 0.9% and the MIC50 [31] was 4 µg/mL. For the same compound, the MIC90 [31] was greater than 512 µg/mL, the Activity [32] was 90% and the Activity [33] was 82.6%. The Activity [34] was 7.3%, the Activity [35] was 4.7% and the Activity [36] was 1.3%. For the same compound, the Activity [37] was 2%, the Activity [38] was 0% and the Activity [39] was 9%. The MIC50 [40] was 4 µg/mL, the MIC90 [40] was 64 µg/mL and the Activity [41] was 1%. The Activity [42] was 92.7%, the Activity [43] was 97.6% and the Activity [44] was 8.4%. The Activity [45] was 9%, the MIC50 [46] was 2 µg/mL and the MIC90 [46] was 16 µg/mL. The Activity [47] was 12%, the MIC50 [48] was 2 µg/mL and the MIC90 [48] was 8 µg/mL. The Activity [49] was 1.4%, the Activity [50] was 76% and the Activity [51] was 0%. It also gave an Activity [52] of 94.4%, an Activity [53] of 96.7% and an MIC50 [54] of 2 µg/mL. The MIC90 [54] was 64 µg/mL.
